Measured values of several laboratories.
Target: Phosphatidylinositol 4-phosphate 5-kinase type-1 gamma (PIP5K1C, Homo sapiens, UniProt O60331)

| read-out | action | method | tested at | endpoint | value | Compound |
| --- | --- | --- | --- | --- | --- | --- |
| cell-free assay |  | competition with immobilised ligand | 1 µM | remaining binding | 91% | CC1=C(C#N)C(c2ccc3c(c2)c(NC(=O)c2ccccc2C)nn3C)C(C#N)=C(C)N1 |
| enzyme activity | inhibitor |  | 1 µM | inhibition | -3% | CN1CC(Oc2cnc(C#N)cc2-c2ccn3nc(NC(=O)C4CC4)cc3c2)C1 |
| cell-free assay |  |  | 20 µM | remaining signal | 0% | Nc1ncnc2occ(-c3ccc(NC(=O)Nc4cc(C(F)(F)F)ccc4F)cc3)c12 |
| enzyme activity | inhibitor |  | 10 µM | inhibition | 0% | CS(=O)(=O)Nc1cccc(-c2csc(NC(=O)CSc3nc4nccnc4c(=O)n3CCc3ccccc3)n2)c1 |
| enzyme activity | inhibitor |  | 0.1 µM | activity vs control | 110% | Cc1cc(NC(=O)c2cccc3cc(-c4cccc5[nH]nc(N)c45)ccc23)ccc1F |
| enzyme activity | inhibitor |  | 10 µM | inhibition | 12% | O=C(CSc1nc2nccnc2c(=O)n1CCc1ccccc1)Nc1nccs1 |
| cell-free assay |  | competition with immobilised ligand | 1 µM | remaining binding | 88% | CNCc1ccccc1-c1csc([C@@H](C)Nc2nc(C)nc3cc(OC)c(OC)cc23)c1 |
| enzyme activity | inhibitor |  | 1 µM | remaining activity | 96% | COc1cc(Cl)c(C(=O)N[C@@H](CN[C@H]2CC[C@@H](N)CC2)Cc2ccc(C#N)cc2)cc1-c1ccc(CN[C@H](C)c2ccc(C)cc2)o1 |
| enzyme activity | inhibitor | radiometric | 1 µM | remaining activity | 96% | Cc1cnc(NC2CCOCC2)nc1-n1cnc(C(=O)NC(CN)c2cc(F)cc(Cl)c2)c1 (centres unmarked) |
| cell-free assay |  |  | 10 µM | remaining signal | 98% | Cc1ccc(NC(=O)c2ccc(C)c(C(F)(F)F)c2)cc1C#Cc1nn(C2CCC(O)CC2)c2ncnc(N)c12 (centres unmarked) |
| cell-free assay |  |  | 23.5 nM | remaining signal | 100% | Cc1ccc(C(=O)Nc2ccc(CN3CCN(C)CC3)c(C(F)(F)F)c2)cc1C#Cc1cnc2cccnn12 |
